{
  "source": "ChEMBL document CHEMBL3272084",
  "about": "“Adamantane and protoadamantanealkanamines as potential anti-Parkinson agents” (J Med Chem, 1976)",
  "key": {"[1]": {"assay": "Acute toxicity in po dosed albino CFW mouse assessed as mortality measured over 48 hrs", "type": "organism-based", "settings": "albino CFW, in vivo"}, "[2]": {"assay": "Acute toxicity in ip dosed albino CFW mouse assessed as mortality measured over 48 hrs", "type": "organism-based", "settings": "albino CFW, in vivo"}, "Mus musculus [3]": {"test_system": "Mus musculus", "assay": "Antidepressant activity in CFW mouse assessed as reversal of reserpine-induced hypothermia by measuring temperature index at 0.04 mmol/kg, sc measured every 30 mins up to 1.5 hrs", "type": "functional"}, "Mus musculus [4]": {"test_system": "Mus musculus", "assay": "Antiparkinsonian activity in CFW mouse assessed as reversal of reserpine-induced catalepsy at 0.08 mmol/kg, sc measured every 30 mins up to 1.5 hrs", "type": "functional, organism-based"}, "Rattus norvegicus [5]": {"test_system": "Rattus norvegicus", "assay": "Antiparkinsonian activity in Wistar rat assessed as reversal of reserpine-induced catalepsy at 0.11 mmol/kg, po measured every 30 mins up to 1.5 hrs", "type": "functional, organism-based"}, "Mus musculus [6]": {"test_system": "Mus musculus", "assay": "Antiparkinsonian activity in CFW mouse assessed as reversal of reserpine-induced catalepsy at 0.15 mmol/kg, sc measured every 30 mins up to 1.5 hrs", "type": "functional, organism-based"}, "Rattus norvegicus [7]": {"test_system": "Rattus norvegicus", "assay": "Antiparkinsonian activity in Wistar rat assessed as reversal of reserpine-induced catalepsy at 0.15 mmol/kg, po measured every 30 mins up to 1.5 hrs", "type": "functional, organism-based"}, "Mus musculus [8]": {"test_system": "Mus musculus", "assay": "Antidepressant activity in CFW mouse assessed as reversal of reserpine-induced hypothermia by measuring temperature index at 0.02 mmol/kg, sc measured every 30 mins up to 1.5 hrs", "type": "functional, organism-based"}, "Mus musculus [9]": {"test_system": "Mus musculus", "assay": "Antiparkinsonian activity in CFW mouse assessed as reversal of reserpine-induced catalepsy at 0.02 mmol/kg, sc measured every 30 mins up to 1.5 hrs", "type": "functional, organism-based"}, "Rattus norvegicus [10]": {"test_system": "Rattus norvegicus", "assay": "Antiparkinsonian activity in Wistar rat assessed as reversal of reserpine-induced catalepsy at 0.16 mmol/kg, po measured every 30 mins up to 1.5 hrs", "type": "functional, organism-based"}, "Rattus norvegicus [11]": {"test_system": "Rattus norvegicus", "assay": "Potency index, ratio of compound to amantadine for antiparkinsonian activity in po dosed Wistar rat assessed as reversal of reserpine-induced catalepsy", "type": "functional"}, "Mus musculus [12]": {"test_system": "Mus musculus", "assay": "Antidepressant activity in CFW mouse assessed as reversal of reserpine-induced hypothermia by measuring temperature index at 0.15 mmol/kg, sc measured every 30 mins up to 1.5 hrs", "type": "functional"}, "Mus musculus [13]": {"test_system": "Mus musculus", "assay": "Antidepressant activity in CFW mouse assessed as reversal of reserpine-induced hypothermia by measuring temperature index at 0.20 mmol/kg, sc measured every 30 mins up to 1.5 hrs", "type": "functional, organism-based"}, "Mus musculus [14]": {"test_system": "Mus musculus", "assay": "Antiparkinsonian activity in CFW mouse assessed as reversal of reserpine-induced catalepsy at 0.20 mmol/kg, sc measured every 30 mins up to 1.5 hrs", "type": "functional, organism-based"}, "Mus musculus [15]": {"test_system": "Mus musculus", "assay": "Antidepressant activity in CFW mouse assessed as reversal of reserpine-induced hypothermia by measuring temperature index at 0.07 mmol/kg, sc measured every 30 mins up to 1.5 hrs", "type": "functional"}, "Mus musculus [16]": {"test_system": "Mus musculus", "assay": "Antiparkinsonian activity in CFW mouse assessed as reversal of reserpine-induced catalepsy at 0.07 mmol/kg, sc measured every 30 mins up to 1.5 hrs", "type": "functional, organism-based", "outline": "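Groups of five CFW mice were given reserpine 4 mg/kg sc, and catalepsy was assessed 2.5 h later. Reversal was scored 0–5: 0 no effect, 1 marginal, 2 significant, 3 marked, 4 approaching complete, 5 complete reversal.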"}, "Rattus norvegicus [17]": {"test_system": "Rattus norvegicus", "assay": "Antiparkinsonian activity in Wistar rat assessed as reversal of reserpine-induced catalepsy at 0.14 mmol/kg, po measured every 30 mins up to 1.5 hrs", "type": "functional, organism-based"}, "Mus musculus [18]": {"test_system": "Mus musculus", "assay": "Antidepressant activity in CFW mouse assessed as reversal of reserpine-induced hypothermia by measuring temperature index at 0.21 mmol/kg, sc measured every 30 mins up to 1.5 hrs", "type": "functional"}, "Mus musculus [19]": {"test_system": "Mus musculus", "assay": "Antiparkinsonian activity in CFW mouse assessed as reversal of reserpine-induced catalepsy at 0.21 mmol/kg, sc measured every 30 mins up to 1.5 hrs", "type": "functional, organism-based"}, "Rattus norvegicus [20]": {"test_system": "Rattus norvegicus", "assay": "Antiparkinsonian activity in Wistar rat assessed as reversal of reserpine-induced catalepsy at 0.21 mmol/kg, po measured every 30 mins up to 1.5 hrs", "type": "functional, organism-based"}, "Mus musculus [21]": {"test_system": "Mus musculus", "assay": "Antidepressant activity in CFW mouse assessed as reversal of reserpine-induced hypothermia by measuring temperature index at 0.05 mmol/kg, sc measured every 30 mins up to 1.5 hrs", "type": "functional, organism-based"}, "Mus musculus [22]": {"test_system": "Mus musculus", "assay": "Antiparkinsonian activity in CFW mouse assessed as reversal of reserpine-induced catalepsy at 0.05 mmol/kg, sc measured every 30 mins up to 1.5 hrs", "type": "functional, organism-based"}, "Mus musculus [23]": {"test_system": "Mus musculus", "assay": "Antidepressant activity in CFW mouse assessed as reversal of reserpine-induced hypothermia by measuring temperature index at 0.16 mmol/kg, sc measured every 30 mins up to 1.5 hrs", "type": "functional"}, "Mus musculus [24]": {"test_system": "Mus musculus", "assay": "Antiparkinsonian activity in CFW mouse assessed as reversal of reserpine-induced catalepsy at 0.16 mmol/kg, sc measured every 30 mins up to 1.5 hrs", "type": "functional, organism-based"}, "Mus musculus [25]": {"test_system": "Mus musculus", "assay": "Antidepressant activity in CFW mouse assessed as reversal of reserpine-induced hypothermia by measuring temperature index at 0.17 mmol/kg, sc measured every 30 mins up to 1.5 hrs", "type": "functional"}, "Mus musculus [26]": {"test_system": "Mus musculus", "assay": "Antiparkinsonian activity in CFW mouse assessed as reversal of reserpine-induced catalepsy at 0.17 mmol/kg, sc measured every 30 mins up to 1.5 hrs", "type": "functional, organism-based"}},
  "note": "The source made the active and inactive calls. No cut-off for these calls is given here.",
  "data": [
    {"smiles": "CNCCC12CC3CC(CC(C3)C1Br)C2.O=C(O)/C=C\\C(=O)O", "note": "(stereo not drawn)", "values": [
      {"measurement": "LD50 at 48 h", "setting": "[1]", "result": 1600, "unit": "µmol/kg"},
      {"measurement": "LD50 at 48 h", "setting": "[2]", "result": 400, "unit": "µmol/kg"},
      {"measurement": "Activity", "setting": "Mus musculus [3]", "result": 5},
      {"measurement": "Activity", "setting": "Mus musculus [4]", "result": "inactive"},
      {"measurement": "Activity", "setting": "Rattus norvegicus [5]", "result": "Active"}
    ]},
    {"smiles": "CNCCC12CC3CC(CC(C3)C1Cl)C2.Cl", "note": "(stereo not drawn)", "values": [
      {"measurement": "LD50 at 48 h", "setting": "[1]", "result": 1500, "unit": "µmol/kg"},
      {"measurement": "LD50 at 48 h", "setting": "[2]", "result": 600, "unit": "µmol/kg"},
      {"measurement": "Activity", "setting": "Mus musculus [3]", "result": ">10"},
      {"measurement": "Activity", "setting": "Mus musculus [6]", "result": "Active"},
      {"measurement": "Activity", "setting": "Rattus norvegicus [7]", "result": "Active"}
    ]},
    {"smiles": "CNCC12CC3CC(CC(C3)C1Cl)C2.Cl", "note": "(stereo not drawn)", "values": [
      {"measurement": "LD50 at 48 h", "setting": "[1]", "result": 1200, "unit": "µmol/kg"},
      {"measurement": "LD50 at 48 h", "setting": "[2]", "result": 600, "unit": "µmol/kg"},
      {"measurement": "Activity", "setting": "Mus musculus [8]", "result": "inactive"},
      {"measurement": "Activity", "setting": "Mus musculus [9]", "result": "inactive"},
      {"measurement": "Activity", "setting": "Rattus norvegicus [10]", "result": "Active"},
      {"measurement": "Ratio", "setting": "Rattus norvegicus [11]", "result": 2}
    ]},
    {"smiles": "CN1CCN(CC23CC4CC(CC(C4)C2O)C3)CC1.Cl", "note": "(stereo not drawn)", "values": [
      {"measurement": "LD50 at 48 h", "setting": "[1]", "result": 1200, "unit": "µmol/kg"},
      {"measurement": "LD50 at 48 h", "setting": "[2]", "result": 900, "unit": "µmol/kg"},
      {"measurement": "Activity", "setting": "Mus musculus [12]", "result": 5},
      {"measurement": "Activity", "setting": "Mus musculus [6]", "result": "inactive"}
    ]},
    {"smiles": "CNC1CC2CC3CC(C2)C1C3.Cl", "note": "(stereo not drawn)", "values": [
      {"measurement": "LD50 at 48 h", "setting": "[1]", "result": 2000, "unit": "µmol/kg"},
      {"measurement": "LD50 at 48 h", "setting": "[2]", "result": 700, "unit": "µmol/kg"},
      {"measurement": "Activity", "setting": "Mus musculus [13]", "result": "inactive"},
      {"measurement": "Activity", "setting": "Mus musculus [14]", "result": "Active"}
    ]},
    {"smiles": "CNCC12CC3CC(CC(C3)C1c1ccccc1)C2.Cl", "note": "(stereo not drawn)", "values": [
      {"measurement": "Activity", "setting": "Mus musculus [15]", "result": 5},
      {"measurement": "Activity", "setting": "Mus musculus [16]", "result": "inactive"},
      {"measurement": "Activity", "setting": "Rattus norvegicus [17]", "result": "inactive"}
    ]},
    {"smiles": "CN1CCN(CC2(O)CC3CC4CC(C3)C2C4)CC1.Cl", "note": "(stereo not drawn)", "values": [
      {"measurement": "LD50 at 48 h", "setting": "[1]", "result": 2400, "unit": "µmol/kg"},
      {"measurement": "LD50 at 48 h", "setting": "[2]", "result": 900, "unit": "µmol/kg"},
      {"measurement": "Activity", "setting": "Mus musculus [15]", "result": 5},
      {"measurement": "Activity", "setting": "Mus musculus [6]", "result": "inactive"}
    ]},
    {"smiles": "NC12CC3CC(CC(C3)C1)C2", "note": "[AMANTADINE]", "values": [
      {"measurement": "Activity", "setting": "Mus musculus [18]", "result": 5},
      {"measurement": "Activity", "setting": "Mus musculus [19]", "result": "inactive"},
      {"measurement": "Activity", "setting": "Rattus norvegicus [20]", "result": "Active"}
    ]},
    {"smiles": "O=C(O)/C=C\\C(=O)O.c1ccc(CNCC2CC3CC4CC(C3)C2C4)cc1", "note": "(stereo not drawn)", "values": [
      {"measurement": "LD50 at 48 h", "setting": "[1]", "result": 500, "unit": "µmol/kg"},
      {"measurement": "LD50 at 48 h", "setting": "[2]", "result": 200, "unit": "µmol/kg"},
      {"measurement": "Activity", "setting": "Mus musculus [21]", "result": "inactive"},
      {"measurement": "Activity", "setting": "Mus musculus [22]", "result": "inactive"}
    ]},
    {"smiles": "Cl.NC1CC2CC3CC(C2)C1C3", "note": "(stereo not drawn)", "values": [
      {"measurement": "LD50 at 48 h", "setting": "[1]", "result": 3200, "unit": "µmol/kg"},
      {"measurement": "LD50 at 48 h", "setting": "[2]", "result": 800, "unit": "µmol/kg"},
      {"measurement": "Activity", "setting": "Mus musculus [23]", "result": "inactive"},
      {"measurement": "Activity", "setting": "Mus musculus [24]", "result": "inactive"}
    ]},
    {"smiles": "CNCC12CC3CC(CC(C3)C1Br)C2.Cl", "note": "(stereo not drawn)", "values": [
      {"measurement": "LD50 at 48 h", "setting": "[1]", "result": 1000, "unit": "µmol/kg"},
      {"measurement": "LD50 at 48 h", "setting": "[2]", "result": 1000, "unit": "µmol/kg"},
      {"measurement": "Activity", "setting": "Mus musculus [25]", "result": 5},
      {"measurement": "Activity", "setting": "Mus musculus [26]", "result": "Active"},
      {"measurement": "Activity", "setting": "Rattus norvegicus [17]", "result": "Active"},
      {"measurement": "Ratio", "setting": "Rattus norvegicus [11]", "result": 2}
    ]}
  ]
}
